Results of several laboratories.
Compare with care: the assays were run in different laboratories.
AMY2: Pancreatic alpha-amylase (AMY2, Sus scrofa, UniProt P00690)
EIF2AK3: Eukaryotic translation initiation factor 2-alpha kinase 3 (EIF2AK3, Homo sapiens, UniProt Q9NZJ5)
D14: D14 (Arabidopsis thaliana, UniProt Q9SQR3)

O=C1C[C@@H](c2ccccc2)Oc2cc(O)cc(O)c21  inhibition (AMY2; enzyme activity, inhibitor; 50 µM): 25.2%
C#Cc1cc(-c2cc(Nc3nc(N[C@@H](C)c4ccc(F)cn4)ncc3Cl)n[nH]2)ccc1C=O  inhibition (EIF2AK3; enzyme activity, inhibitor; 0.2 µM): 16.5%
CC(=O)/C=C/C=C(C)/C=C/C1=C(C)CC(O)CC1(C)C (stereo in doubt)  ΔTm (D14; thermal stability, DSF; 1 µM): 0.09 °C
Cc1cc(S(=O)(=O)N[C@H]2CC[C@H](CN3CCN(c4ccc(C5CCC(=O)NC5=O)cc4F)CC3)CC2)ccc1Nc1ncc(C(F)(F)F)c(N2CCC[C@](C)(O)C2)n1 (stereo partly drawn)  remaining binding (Cyclin-dependent kinase 4 (CDK4, Homo sapiens, UniProt P11802); binding, competition with immobilised ligand; 1 µM): 100%
CC1=CC(O/C=C2/C(=O)OC3c4ccccc4CC23)OC1=O (racemic)  ΔTm (D14; thermal stability; 50 µM): -7.73 °C
COc1ccc2oc(-c3ccc4nc(N)oc4c3)c/c(=N\c3ccccc3NC(=O)CCN)c2c1  remaining binding (Serine-protein kinase ATM (ATM, Homo sapiens, UniProt Q13315); binding, competition with immobilised ligand; 1 µM): 94%
COc1ccc([C@@H]2CC(=O)c3c(O)cc(O)cc3O2)cc1O  inhibition (AMY2; enzyme activity, inhibitor; 50 µM, 30 min): 30.3%
CC(=O)/C=C/C=C(C)/C=C/C1=C(C)CCCC1(C)C  ΔTm (D14; thermal stability, DSF; 50 µM): 1.3 °C
O=c1cc(-c2ccc(O)c(O)c2)oc2c(Br)c(O)c(Br)c(O)c12  inhibition (AMY2; enzyme activity, inhibitor; 50 µM, 30 min): 99.8%
NC/C(=C\F)COc1cccc(Cn2c(=S)[nH]c(=O)c3[nH]cnc32)c1  inhibition (Muscarinic acetylcholine receptor M2 (CHRM2, Homo sapiens, UniProt P08172); ligand displacement, radioligand; 10 µM): < 50%
O=c1cc(-c2ccccc2)oc2cc(O)cc(O)c12  inhibition (AMY2; enzyme activity, inhibitor; 50 µM, 30 min): 22.3%
C1=C/COCc2cc(ccc2OCCN2CCCC2)Nc2nccc(n2)-c2cccc(c2)COC/1  remaining binding (Serine/threonine-protein kinase Nek7 (NEK7, Homo sapiens, UniProt Q8TDX7); binding; 0.1 µM): 40%
COc1cc(O)c2c(c1)O[C@H](c1ccccc1)CC2=O  inhibition (AMY2; enzyme activity, inhibitor; 50 µM, 30 min): 12.7%
Cc1cc(O)c(-c2ccc([C@@H](C)CN(C)C)cc2)c2c1[nH]c(=O)c1sccc12  inhibition (EIF2AK3; enzyme activity, inhibitor; 0.1 µM): -7.06%
CC1=C(/C=C/C(C)=C/C=O)C(C)(C)C[C@H](O)C1  ΔTm (D14; thermal stability, DSF; 10 µM): 0.16 °C
O=c1c(O)c(-c2ccc(O)cc2)oc2c(Br)c(O)c(Br)c(O)c12  inhibition (AMY2; enzyme activity, inhibitor; 50 µM, 30 min): 100%
CCCCC(=O)Nc1ccc(-c2ccc3ncn(CCC)c(=O)c3c2)cn1  remaining binding (Ephrin type-A receptor 5 (EPHA5, Homo sapiens, UniProt P54756); binding, competition with immobilised ligand; 0.5 µM): 84%
CC1=C(/C=C/C(C)=C/C=O)C(C)(C)CCC1  ΔTm (D14; thermal stability, DSF; 50 µM): -3.82 °C
